In PMC11047177 (ESMO Open, 2024):
“Also recorded” adds a separate entry of the source.

Test: Phase I study NCT03854227: DLTs and adverse events
Type: in vivo, human
Outline: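 Open-label, multicentre first-in-human trial in adults (ECOG 0–1) with advanced or metastatic tumours. Oral test compound, q.d. or b.i.d., on an empty stomach in continuous 28-day cycles. Part 1 started at 0.5 mg q.d., with escalation guided by a two-parameter Bayesian logistic regression model on cycle 1 DLTs. Part 2 ran at 6 mg q.d. AEs were graded by CTCAE 5.0 and summarised descriptively by dose level.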

Cc1ncnc2c1ccn2[C@@H]1C[C@H](Oc2cc(C(F)F)c(F)c3c2CNCC3)[C@@H](O)[C@H]1O [PF-06939999]
Grade ≥3 TRAE thrombocytopenia/platelet count decreased (overall (part 1 + part 2), N=54): 22% | TRAE dysgeusia, any grade (part 1 + part 2, N=54): 22% | TRAE fatigue, any grade (part 1 + part 2, N=54): 28% | TRAE nausea, any grade (part 1 + part 2, N=54): 32% | TRAE thrombocytopenia, any grade (part 1 + part 2, N=54): 41% | DLT (part 1, 0.5 mg b.i.d., N=1): 0 n (%) | Grade ≥3 TRAE Anemia (part 1, 0.5 mg b.i.d., N=1): 0 n (%) | Grade ≥3 TRAE Fatigue (part 1, 0.5 mg b.i.d., N=1): 0 n (%) | Grade ≥3 TRAE Lymphocyte count decreased (part 1, 0.5 mg b.i.d., N=1): 0 n (%) | Grade ≥3 TRAE Muscular weakness (part 1, 0.5 mg b.i.d., N=1): 0 n (%) | Grade ≥3 TRAE Neutropenia (part 1, 0.5 mg b.i.d., N=1): 0 n (%) | Grade ≥3 TRAE Thrombocytopenia (part 1, 0.5 mg b.i.d., N=1): 0 n (%) | DLT (part 1, 0.5 mg q.d., N=1): 0 n (%) | Grade ≥3 TRAE Anemia (part 1, 0.5 mg q.d., N=1): 0 n (%) | Grade ≥3 TRAE Fatigue (part 1, 0.5 mg q.d., N=1): 0 n (%) | Grade ≥3 TRAE Lymphocyte count decreased (part 1, 0.5 mg q.d., N=1): 0 n (%) | Grade ≥3 TRAE Muscular weakness (part 1, 0.5 mg q.d., N=1): 0 n (%) | Grade ≥3 TRAE Neutropenia (part 1, 0.5 mg q.d., N=1): 0 n (%) | Grade ≥3 TRAE Thrombocytopenia (part 1, 0.5 mg q.d., N=1): 0 n (%) | DLT (part 1, 1 mg b.i.d., N=2): 0 n (%) | Grade ≥3 TRAE Anemia (part 1, 1 mg b.i.d., N=2): 1 (50) n (%) | Grade ≥3 TRAE Fatigue (part 1, 1 mg b.i.d., N=2): 0 n (%) | Grade ≥3 TRAE Lymphocyte count decreased (part 1, 1 mg b.i.d., N=2): 0 n (%) | Grade ≥3 TRAE Muscular weakness (part 1, 1 mg b.i.d., N=2): 0 n (%) | Grade ≥3 TRAE Neutropenia (part 1, 1 mg b.i.d., N=2): 0 n (%) | Grade ≥3 TRAE Thrombocytopenia (part 1, 1 mg b.i.d., N=2): 0 n (%) | DLT (part 1, 2 mg b.i.d., N=2): 0 n (%) | Grade ≥3 TRAE Anemia (part 1, 2 mg b.i.d., N=3): 0 n (%) | Grade ≥3 TRAE Fatigue (part 1, 2 mg b.i.d., N=3): 0 n (%) | Grade ≥3 TRAE Lymphocyte count decreased (part 1, 2 mg b.i.d., N=3): 0 n (%) | Grade ≥3 TRAE Muscular weakness (part 1, 2 mg b.i.d., N=3): 0 n (%) | Grade ≥3 TRAE Neutropenia (part 1, 2 mg b.i.d., N=3): 0 n (%) | Grade ≥3 TRAE Thrombocytopenia (part 1, 2 mg b.i.d., N=3): 1 (33) n (%) | DLT (part 1, 4 mg b.i.d., N=3): 0 n (%) | Grade ≥3 TRAE Anemia (part 1, 4 mg b.i.d., N=3): 1 (33) n (%) | Grade ≥3 TRAE Fatigue (part 1, 4 mg b.i.d., N=3): 1 (33) n (%) | Grade ≥3 TRAE Lymphocyte count decreased (part 1, 4 mg b.i.d., N=3): 0 n (%) | Grade ≥3 TRAE Muscular weakness (part 1, 4 mg b.i.d., N=3): 0 n (%) | Grade ≥3 TRAE Neutropenia (part 1, 4 mg b.i.d., N=3): 0 n (%) | Grade ≥3 TRAE Thrombocytopenia (part 1, 4 mg b.i.d., N=3): 1 (33) n (%) | DLT (part 1, 4 mg q.d., N=4): 0 n (%) | Grade ≥3 TRAE Anemia (part 1, 4 mg q.d., N=5): 2 (40) n (%) | Grade ≥3 TRAE Fatigue (part 1, 4 mg q.d., N=5): 0 n (%) | Grade ≥3 TRAE Lymphocyte count decreased (part 1, 4 mg q.d., N=5): 0 n (%) | Grade ≥3 TRAE Muscular weakness (part 1, 4 mg q.d., N=5): 1 (20) n (%) | Grade ≥3 TRAE Neutropenia (part 1, 4 mg q.d., N=5): 0 n (%) | Grade ≥3 TRAE Thrombocytopenia (part 1, 4 mg q.d., N=5): 0 n (%) | DLT thrombocytopenia, number of patients (part 1, 6 mg b.i.d.): 2 n | DLT (part 1, 6 mg b.i.d., N=2): 2 (100) n (%) | Grade ≥3 TRAE Anemia (part 1, 6 mg b.i.d., N=4): 1 (25) n (%) | Grade ≥3 TRAE Fatigue (part 1, 6 mg b.i.d., N=4): 0 n (%) | Grade ≥3 TRAE Lymphocyte count decreased (part 1, 6 mg b.i.d., N=4): 0 n (%) | Grade ≥3 TRAE Muscular weakness (part 1, 6 mg b.i.d., N=4): 0 n (%) | Grade ≥3 TRAE Neutropenia (part 1, 6 mg b.i.d., N=4): 0 n (%) | Grade ≥3 TRAE Thrombocytopenia (part 1, 6 mg b.i.d., N=4): 2 (50) n (%) | DLT (grade 3) neutropenia, number of patients (part 1, 6 mg q.d.): 1 n | DLT (part 1, 6 mg q.d., N=6): 1 (17) n (%) | Grade ≥3 TRAE Anemia (part 1, 6 mg q.d., N=6): 2 (33) n (%) | Grade ≥3 TRAE Fatigue (part 1, 6 mg q.d., N=6): 1 (17) n (%) | Grade ≥3 TRAE Lymphocyte count decreased (part 1, 6 mg q.d., N=6): 0 n (%) | Grade ≥3 TRAE Muscular weakness (part 1, 6 mg q.d., N=6): 0 n (%) | Grade ≥3 TRAE Neutropenia (part 1, 6 mg q.d., N=6): 1 (17) n (%) | Grade ≥3 TRAE Thrombocytopenia (part 1, 6 mg q.d., N=6): 0 n (%) | DLT (grade 3) anemia, number of patients (part 1, 8 mg q.d.): 1 n | DLT (part 1, 8 mg q.d., N=3): 1 (33) n (%) | Grade ≥3 TRAE Anemia (part 1, 8 mg q.d., N=3): 1 (33) n (%) | Grade ≥3 TRAE Fatigue (part 1, 8 mg q.d., N=3): 0 n (%) | Grade ≥3 TRAE Lymphocyte count decreased (part 1, 8 mg q.d., N=3): 1 (33) n (%) | Grade ≥3 TRAE Muscular weakness (part 1, 8 mg q.d., N=3): 0 n (%) | Grade ≥3 TRAE Neutropenia (part 1, 8 mg q.d., N=3): 0 n (%) | Grade ≥3 TRAE Thrombocytopenia (part 1, 8 mg q.d., N=3): 2 (67) n (%) | Patients reporting DLTs (part 1, 4 of 24 DLT-assessable patients): 17% | DLT grade 3 thrombocytopenia, number of patients (part 1, 6-mg b.i.d. cohort): 1 n | DLT grade 4 thrombocytopenia, number of patients (part 1, 6-mg b.i.d. cohort): 1 n | DLT (part 1, Total, N=24): 4 (17) n (%) | Grade ≥3 TRAE Fatigue (part 1, Total, N=28): 2 (7) n (%) | Grade ≥3 TRAE Lymphocyte count decreased (part 1, Total, N=28): 1 (4) n (%) | Grade ≥3 TRAE Muscular weakness (part 1, Total, N=28): 1 (4) n (%) | Grade ≥3 TRAE Neutropenia (part 1, Total, N=28): 1 (4) n (%) | Grade ≥3 TRAE Thrombocytopenia (part 1, Total, N=28): 6 (21) n (%) | Maximum tolerated dose (MTD) (part 1 dose escalation, 0.5 mg q.d. to 6 mg b.i.d.): No MTD was determined; also recorded: MTD was not identified | Dose reduction due to thrombocytopenia, patients (part 2, 6 mg q.d., 4 patients): 15% | Dose reduction due to anemia, patients (part 2, 6 mg q.d., 5 patients): 19% | Patients with ≥1 dose reduction due to AEs (part 2, 6 mg q.d., eight patients): 31%
